# Activity calls are given as the source filed them. No cut-off for these calls is given here.
# Experiments:
# [1] = test system: HMC1; assay: Inhibition of FCepsilonRI expression in human HMC1 cells at 30 to 100 uM after 72 hrs by flow cytometric analysis; assay type: functional, cell-based
# In short: (§1)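 HMC-1 human mast cells exposed to test sample for 72 h, then harvested and stained with anti-FcεRI α-chain antibody plus FITC-labelled secondary antibody; surface FcεRI read as FITC fluorescence by flow cytometry. Mean ± SD of triplicate experiments.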
# [2] = test system: HMC1; assay: Inhibition of FCepsilonRI expression in human HMC1 cells at 30 uM after 72 hrs by flow cytometric analysis; assay type: functional; conditions: for inhibition (INH): in the assay text read “30 ug/mL” for “30 uM”; in short: as §1
# [3] = test system: HMC1; assay: Inhibition of FCepsilonRIgamma subunit mRNA expression in human HMC1 cells at 50 to 100 uM after 36 hrs by RT-PCR analysis; assay type: functional, cell-based
# In short: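 After 36 h culture of HMC-1 cells with compound, total RNA extracted; mRNA of each FcεRI subunit measured by RT-PCR with ethidium bromide staining of products, normalized to g3pdh and compared with vehicle. Mean ± SD, triplicate experiments.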
# [4] = test system: HMC1; assay: Inhibition of FCepsilonRIbeta subunit mRNA expression in human HMC1 cells at 50 to 100 uM after 36 hrs by RT-PCR analysis
Compound,inhibition [1],further results
COc1cc2ccc(=O)oc2c(O)c1OCC(O)C(C)(C)O (stereo unspecified),inactive,–
COc1cc2ccc(=O)oc2c(OC)c1OCC(O)C(C)C (stereo unspecified),Active,–
COc1cc2ccc(=O)oc2c(OC)c1OCC1OC1(C)C (stereo unspecified),Active,–
COc1cc2ccc(=O)oc2c(OC)c1OCCC(C)(C)O,Active,–
COc1cc2ccc(=O)oc2c(OC)c1OCCC(C)C,Active,–
COc1cc2ccc(=O)oc2c(OC)c1OCC(O)C(C)(C)O (racemic) [listing 1 of 2 here],–,inhibition (INH) [2]: 49%
COc1c(OCC(O)C(C)(C)O)c(O)cc2ccc(=O)oc12 (racemic),inactive,–
COc1cc2ccc(=O)oc2c(OC)c1OCC(O)C(C)(C)O (racemic) [listing 2 of 2 here],–,inhibition [3]: inactive; inhibition [4]: Active
"COc1cc2ccc(=O)oc2c(OC)c1OCC(O)C(C)(C)O (single isomer, unassigned; enantiomer 1)",–,inhibition (INH) [2]: 45.1%
COc1cc2ccc(=O)oc2c(OC)c1OCC(O)C(C)(C)O (stereo in doubt),–,"inhibition at 30 µM ([2]; Homo sapiens, HMC1, 72 h): 44.3%"

# From ChEMBL document CHEMBL4265924, “Inhibitor for FcεRI expression on mast cell from Verbasucum thapsus L” (2018)
